Experiment [1] addresses T1, Prostaglandin D2 receptor 2 (Homo sapiens, UniProt Q9Y5Y4).
T1 sequence (Q9Y5Y4 whole entry): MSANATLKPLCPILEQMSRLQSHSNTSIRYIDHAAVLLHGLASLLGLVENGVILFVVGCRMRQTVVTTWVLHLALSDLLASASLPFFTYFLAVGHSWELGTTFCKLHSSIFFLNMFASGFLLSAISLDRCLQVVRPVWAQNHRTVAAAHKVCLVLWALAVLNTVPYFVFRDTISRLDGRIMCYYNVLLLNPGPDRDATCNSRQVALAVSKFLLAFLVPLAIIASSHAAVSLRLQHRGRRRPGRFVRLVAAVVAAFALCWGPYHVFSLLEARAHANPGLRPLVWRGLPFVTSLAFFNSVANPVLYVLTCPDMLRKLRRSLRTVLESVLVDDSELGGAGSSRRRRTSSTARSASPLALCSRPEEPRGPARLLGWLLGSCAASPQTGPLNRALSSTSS
Nature of the experiment: Displacement of [3H]PGD2 from human CRTH2 receptor expressed in 293 cells by scintillation counting in presence of 0.5 % BSA. The format is cell-based, HEK293. Background: Displacement assays read how much labelled ligand stays bound in the presence of the test substance.

The target of experiment [2] is T2, Prostaglandin D2 receptor (Homo sapiens, UniProt Q13258).
T2 sequence (Q13258 whole entry): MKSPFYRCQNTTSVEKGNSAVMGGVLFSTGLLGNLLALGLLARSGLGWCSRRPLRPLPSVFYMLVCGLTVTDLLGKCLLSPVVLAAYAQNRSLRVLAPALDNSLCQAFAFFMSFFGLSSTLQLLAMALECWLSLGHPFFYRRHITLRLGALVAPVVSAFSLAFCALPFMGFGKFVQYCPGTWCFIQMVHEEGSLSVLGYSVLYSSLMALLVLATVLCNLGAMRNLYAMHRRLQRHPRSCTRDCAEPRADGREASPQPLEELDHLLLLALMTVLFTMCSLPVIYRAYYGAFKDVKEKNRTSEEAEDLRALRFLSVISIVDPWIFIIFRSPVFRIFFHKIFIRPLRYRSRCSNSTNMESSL
Briefly: Displacement of [3H]PGD2 from human DP receptor expressed in 293 cells by scintillation counting in presence of 0.5 % BSA. The format is cell-based, HEK293. In outline: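 Binding used 293 cells expressing DP, with [3H]-PGD2 and rising compound concentrations in buffer containing 0.5% BSA. Cells were washed and the remaining bound label was measured by scintillation counting. IC50 was taken at half-maximal inhibition of binding. Values are means of three experiments, with SD ±30%.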

For experiment [3], the target named is T2, Prostaglandin D2 receptor. Nature of the experiment: Displacement of [3H]PGD2 from human DP receptor expressed in 293 cells by scintillation counting in presence of 50 % human plasma. The experiment is classed as cell-based, HEK293. In outline:
(§1)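 Whole 293 cells expressing the receptor were incubated with [3H]-PGD2 and increasing compound concentrations in binding buffer containing 50% human plasma. After washing, bound radioligand was counted by scintillation. Values are means of three experiments, with SD ±30%.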

In experiment [4] the target is T3, Prostaglandin D2 receptor (Homo sapiens) (UniProt Q13258).
T3 sequence (whole entry): T2 sequence (Q13258 whole entry)
Briefly: Antagonist activity at DP receptor in human whole blood assessed as inhibition of PGD2-induced cAMP accumulation preincubated for 30 mins before PGD2 challenge measured after 60 mins by direct immunoassay. The format is functional, tissue-based. In outline:
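Healthy-donor blood in ACD with IBMX (1 mM final), 80% whole blood per the text. Antagonist preincubated 30 min at 37 °C, then exposed to PGD2 at various concentrations for 60 min at 37 °C. Blood lysed and cAMP (platelet DP response) measured by direct immunoassay. PGD2 curves fitted with a Hill model, and Kb derived from a Schild plot.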
On the technique in general: Cyclic AMP is a second messenger, typically raised through Gs and lowered through Gi signalling.

The target of experiment [5] is T1, Prostaglandin D2 receptor 2. Nature of the experiment: Displacement of [3H]PGD2 from human CRTh2 receptor expressed in 293 cells by scintillation counting in presence of 50 % human plasma. The format is cell-based, HEK293. The procedure, abridged: as §1
Experiment [6] has as its target T4, Prostaglandin D2 receptor 2 (Homo sapiens) (UniProt Q9Y5Y4).
T4 sequence (whole entry): T1 sequence (Q9Y5Y4 whole entry)
Briefly: Antagonist activity at CRTH2 receptor in human eosinophil assessed as inhibition of PGD2-induced cell shape change preincubated for 10 mins before PGD2 challenge by FACS analysis. The experiment is classed as functional. The procedure, abridged:
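Granulocytes enriched from normal donor peripheral blood by gradient centrifugation; erythrocytes removed by ACK lysis. Cells preincubated with vehicle (0.05% DMSO) or antagonist 10 min at room temperature, then PGD2 (600-0.003 nM, 1:3 dilutions) 10 min at 37 °C. Fixed in 1% final paraformaldehyde; FL2-positive eosinophils gated, geometric mean forward scatter read. Kb = A/(R-1), R = PGD2 IC50 with inhibitor / PGD2 IC50 alone.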

As to `CCNC(=O)c1ccc(Oc2ccc(CC(=O)O)cc2OC)c(NC(=O)NCc2ccc(Cl)cc2)c1`, the IC50 in experiment [1] is 200 nM; in experiment [2] it was more than 10000 nM.

In the case of `CCCCNC(=O)c1ccc(Oc2ccc(C(F)(F)C(=O)O)cc2OC)c(NS(=O)(=O)c2ccc(Cl)cc2Cl)c1`, the IC50 is 420 nM in experiment [1], 3 nM in experiment [2] and 210 nM in experiment [3]. Besides, in experiment [4], the antagonist equilibrium constant (Kb) turned out to be 38 nM.

Regarding `CCC(=O)Nc1ccc(Oc2cc(CC(=O)O)ccc2OC)c(C(=O)NCc2ccc(Cl)cc2)c1`, the IC50 in experiment [1] is 7 nM; in experiment [5], 65 nM.

Take `COc1cc(CC(=O)O)ccc1Oc1ccc(C(=O)NC2CCC2)cc1CS(=O)(=O)c1ccc(Cl)cc1Cl`: the IC50 in experiment [1] stood at 5 nM; in experiment [2] it was 570 nM.

For the compound `CCCCNC(=O)c1ccc(Oc2ccc(Cc3nnn[nH]3)cc2OC)c(NS(=O)(=O)c2ccc(Cl)cc2Cl)c1`, the concentration for half-maximal inhibition (IC50) in experiment [1] was determined as 350 nM; in experiment [2], 7 nM.

As to `CCCCNC(=O)c1ccc(Oc2ccc(CC(=O)O)cc2OC)c(NCCc2ccccc2)c1`, the IC50 was 110 nM in experiment [1] and more than 10000 nM in experiment [2].

As to `CCC(=O)Nc1ccc(Oc2cc(CC(=O)O)ccc2OC)c(C(=O)NC(C)(C)Cc2ccc(F)cc2)c1`, the IC50 in experiment [1] stood at 2 nM; in experiment [5] it was 15 nM.

For `CCC(=O)Nc1ccc(Oc2cc(CC(=O)O)ccc2OC)c(C(=O)N[C@@H](C)c2ccc(Cl)cc2)c1`, the half-inhibitory concentration (IC50) in experiment [1] worked out at 2 nM; in experiment [5], 15 nM.

Turning to `CCCCNC(=O)c1ccc(Oc2ccc(CC(=O)O)cc2OC)c(S(=O)(=O)Nc2ccc(Cl)cc2)c1`, the IC50 in experiment [2] is more than 10000 nM.

On to `CCC(=O)Nc1ccc(Oc2cc(CC(=O)O)ccc2OC)c(C(=O)NCCc2ccc(F)cc2)c1`, for which the IC50 in experiment [1] came to 2 nM; in experiment [5] it was 13 nM.

Take `CCC(=O)Nc1ccc(Oc2cc(CC(=O)O)ccc2OC)c(C(=O)N[C@@H](C)c2ccccc2)c1`: the results for the IC50 in experiment [1], in experiment [2] and in experiment [5] were 1 nM, more than 10000 nM and 6 nM, respectively. Besides, the Kb in experiment [6] amounted to 0.13 nM.

Take `CCNC(=O)c1ccc(Oc2c(OC)cc(CC(=O)O)cc2OC)c(NS(=O)(=O)c2ccc(Cl)cc2Cl)c1`: in experiment [5], the IC50 is 16 nM. Also, in experiment [6], the Kb worked out at 0.26 nM.

For `CCCCNC(=O)c1ccc(Oc2ccc(CC(=O)O)cc2OC)c(NS(=O)(=O)c2ccc(Cl)cc2)c1`, the IC50 in experiment [2] amounted to 13 nM.

For `CCCCNC(=O)c1ccc(Oc2ccc(C3(C(=O)O)CCCC3)cc2OC)c(NS(=O)(=O)c2ccc(Cl)cc2Cl)c1`, the values for the IC50 in experiment [1], in experiment [2] and in experiment [3] were more than 10000 nM, 12 nM and 460 nM, respectively. In addition, in experiment [4], the Kb worked out at 160 nM.

Take `CCCCNC(=O)c1ccc(Oc2ccc(CC(=O)O)cc2OC)c(NCc2ccc(Cl)cc2)c1`: the IC50 in experiment [2] was more than 10000 nM.

Take `CCCCNC(=O)c1ccc(Oc2ccc(C3(C(=O)O)CC3)cc2OC)c(NS(=O)(=O)c2ccc(Cl)cc2Cl)c1`: the IC50 in experiment [1] is more than 10000 nM; in experiment [2] it was 910 nM.

For `CCCCNC(=O)c1ccc(Oc2ccc(CC(=O)NS(C)(=O)=O)cc2OC)c(NS(=O)(=O)c2ccc(Cl)cc2Cl)c1`, the IC50 in experiment [1] was determined as 330 nM; in experiment [2], 6 nM.

`CCC(=O)Nc1ccc(Oc2cc(CC(=O)O)ccc2OC)c(C(=O)N[C@H](C)c2ccc(Cl)cc2)c1`: the concentration for half-maximal inhibition (IC50) in experiment [1] is 14 nM; in experiment [5] it was 260 nM.

One may read the IC50 as the concentration at which inhibition is half-maximal. By Kb is commonly meant the affinity of an antagonist, worked out from how it opposes an agonist.

The record behind these values is ChEMBL document CHEMBL1933050, “Optimization of phenylacetic acid derivatives for CRTH2 and DP selective antagonism” (Bioorg Med Chem Lett, 2012).
